From article PMC4206749 (Toxicological Research, 2014)

Columns and labels:
[1] = system: Salmonella typhimurium strain TA100; assay: Bacterial reverse mutation assay; type: cell-based
[2] = system: Salmonella typhimurium strain TA1535; assay: Bacterial reverse mutation assay; type: cell-based
[3] = system: Escherichia coli strain (WP2 uvrA); assay: Bacterial reverse mutation assay; type: cell-based; conditions: E. coli
[4] = system: L5178Y Tk^+/− mouse lymphoma cells; assay: In vitro comet assay; type: cell-based; conditions: 4 hr
CHL cells = assay: Cytotoxicity assay; type: cell-based, Chinese hamster; conditions: 7.81 to 1,000 μg/ml, 24 hr treatments
Method in brief: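 MTT viability test. Cells were seeded at 1 × 10^4 per well overnight, then exposed 24 hr to test compound; CHL range 7.81 to 1,000 μg/ml. MTT was added at 0.5 mg/ml final for 4 hr at 37℃, followed by DMSO lysis and absorbance at 550 nm. Values are percent of untreated control, with triplicate samples in three independent experiments; IC50 was calculated for CHL.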

Oc1ccc(-c2ccc3cc(O)ccc3c2)c(O)c1 [HS-1793, 4-(6-hydroxy-2-naphthyl)-1,3-benzenediol]
Number of reverse mutants/plate (Mean ± SD) ([1]; TA100, with S9 activation, 78.1 μg/plate): 116 ± 13 reverse mutants/plate | Number of reverse mutants/plate (Mean ± SD) ([1]; TA100, with S9 activation, 156.3 μg/plate): 109 ± 8 reverse mutants/plate | Number of reverse mutants/plate (Mean ± SD) ([1]; TA100, with S9 activation, 312.5 μg/plate): 114 ± 4 reverse mutants/plate | Number of reverse mutants/plate (Mean ± SD) ([1]; TA100, with S9 activation, 625 μg/plate): 106 ± 19 reverse mutants/plate | Number of reverse mutants/plate (Mean ± SD) ([1]; TA100, with S9 activation, 1,250 μg/plate): 108 ± 14 reverse mutants/plate | Number of reverse mutants/plate (Mean ± SD) ([1]; TA100, with S9 activation, 2,500 μg/plate): 118 ± 11 reverse mutants/plate | Number of reverse mutants/plate (Mean ± SD) ([1]; TA100, with S9 activation, 5,000 μg/plate): 106 ± 9 reverse mutants/plate | Number of reverse mutants/plate (Mean ± SD) ([1]; TA100, without S9 activation, 78.1 μg/plate): 121 ± 8 reverse mutants/plate | Number of reverse mutants/plate (Mean ± SD) ([1]; TA100, without S9 activation, 156.3 μg/plate): 117 ± 11 reverse mutants/plate | Number of reverse mutants/plate (Mean ± SD) ([1]; TA100, without S9 activation, 312.5 μg/plate): 116 ± 9 reverse mutants/plate | Number of reverse mutants/plate (Mean ± SD) ([1]; TA100, without S9 activation, 625 μg/plate): 124 ± 6 reverse mutants/plate | Number of reverse mutants/plate (Mean ± SD) ([1]; TA100, without S9 activation, 1,250 μg/plate): 107 ± 12 reverse mutants/plate | Number of reverse mutants/plate (Mean ± SD) ([1]; TA100, without S9 activation, 2,500 μg/plate): 108 ± 6 reverse mutants/plate | Number of reverse mutants/plate (Mean ± SD) ([1]; TA100, without S9 activation, 5,000 μg/plate): 119 ± 12 reverse mutants/plate | Number of reverse mutants/plate (Mean ± SD) ([2]; TA1535, with S9 activation, 78.1 μg/plate): 24 ± 3 reverse mutants/plate | Number of reverse mutants/plate (Mean ± SD) ([2]; TA1535, with S9 activation, 156.3 μg/plate): 22 ± 3 reverse mutants/plate | Number of reverse mutants/plate (Mean ± SD) ([2]; TA1535, with S9 activation, 312.5 μg/plate): 23 ± 4 reverse mutants/plate | Number of reverse mutants/plate (Mean ± SD) ([2]; TA1535, with S9 activation, 625 μg/plate): 21 ± 4 reverse mutants/plate | Number of reverse mutants/plate (Mean ± SD) ([2]; TA1535, with S9 activation, 1,250 μg/plate): 21 ± 3 reverse mutants/plate | Number of reverse mutants/plate (Mean ± SD) ([2]; TA1535, with S9 activation, 2,500 μg/plate): 20 ± 2 reverse mutants/plate | Number of reverse mutants/plate (Mean ± SD) ([2]; TA1535, with S9 activation, 5,000 μg/plate): 21 ± 6 reverse mutants/plate | Number of reverse mutants/plate (Mean ± SD) ([2]; TA1535, without S9 activation, 78.1 μg/plate): 15 ± 2 reverse mutants/plate | Number of reverse mutants/plate (Mean ± SD) ([2]; TA1535, without S9 activation, 156.3 μg/plate): 17 ± 2 reverse mutants/plate | Number of reverse mutants/plate (Mean ± SD) ([2]; TA1535, without S9 activation, 312.5 μg/plate): 18 ± 2 reverse mutants/plate | Number of reverse mutants/plate (Mean ± SD) ([2]; TA1535, without S9 activation, 625 μg/plate): 17 ± 5 reverse mutants/plate | Number of reverse mutants/plate (Mean ± SD) ([2]; TA1535, without S9 activation, 1,250 μg/plate): 17 ± 2 reverse mutants/plate | Number of reverse mutants/plate (Mean ± SD) ([2]; TA1535, without S9 activation, 2,500 μg/plate): 18 ± 4 reverse mutants/plate | Number of reverse mutants/plate (Mean ± SD) ([2]; TA1535, without S9 activation, 5,000 μg/plate): 17 ± 3 reverse mutants/plate | Number of reverse mutants/plate (Mean ± SD) ([3]; with S9 activation, 78.1 μg/plate): 39 ± 3 reverse mutants/plate | Number of reverse mutants/plate (Mean ± SD) ([3]; with S9 activation, 156.3 μg/plate): 40 ± 2 reverse mutants/plate | Number of reverse mutants/plate (Mean ± SD) ([3]; with S9 activation, 312.5 μg/plate): 42 ± 3 reverse mutants/plate | Number of reverse mutants/plate (Mean ± SD) ([3]; with S9 activation, 625 μg/plate): 38 ± 3 reverse mutants/plate | Number of reverse mutants/plate (Mean ± SD) ([3]; with S9 activation, 1,250 μg/plate): 37 ± 2 reverse mutants/plate | Number of reverse mutants/plate (Mean ± SD) ([3]; with S9 activation, 2,500 μg/plate): 43 ± 3 reverse mutants/plate | Number of reverse mutants/plate (Mean ± SD) ([3]; with S9 activation, 5,000 μg/plate): 40 ± 2 reverse mutants/plate | Number of reverse mutants/plate (Mean ± SD) ([3]; without S9 activation, 78.1 μg/plate): 39 ± 3 reverse mutants/plate | Number of reverse mutants/plate (Mean ± SD) ([3]; without S9 activation, 156.3 μg/plate): 33 ± 3 reverse mutants/plate | Number of reverse mutants/plate (Mean ± SD) ([3]; without S9 activation, 312.5 μg/plate): 37 ± 2 reverse mutants/plate | Number of reverse mutants/plate (Mean ± SD) ([3]; without S9 activation, 625 μg/plate): 36 ± 2 reverse mutants/plate | Number of reverse mutants/plate (Mean ± SD) ([3]; without S9 activation, 1,250 μg/plate): 36 ± 3 reverse mutants/plate | Number of reverse mutants/plate (Mean ± SD) ([3]; without S9 activation, 2,500 μg/plate): 32 ± 1 reverse mutants/plate | Number of reverse mutants/plate (Mean ± SD) ([3]; without S9 activation, 5,000 μg/plate): 36 ± 2 reverse mutants/plate | % DNA in tail ([4]; S9 Mix (+), 3.9 μg/ml): 0.98 ± 0.13% | Olive moment ([4]; S9 Mix (+), 3.9 μg/ml): 0.41 ± 0.04 μm | Tail length ([4]; S9 Mix (+), 3.9 μg/ml): 0.86 ± 0.04 μm | Tail moment ([4]; S9 Mix (+), 3.9 μg/ml): 0.04 ± 0.01 μm | % DNA in tail ([4]; S9 Mix (+), 7.8 μg/ml): 1.16 ± 0.08% | Olive moment ([4]; S9 Mix (+), 7.8 μg/ml): 0.56 ± 0.06 μm | Tail length ([4]; S9 Mix (+), 7.8 μg/ml): 0.95 ± 0.13 μm | Tail moment ([4]; S9 Mix (+), 7.8 μg/ml): 0.06 ± 0.01 μm | % DNA in tail ([4]; S9 Mix (+), 15.5 μg/ml): 1.42 ± 0.16% | Olive moment ([4]; S9 Mix (+), 15.5 μg/ml): 0.78 ± 0.12 μm | Tail length ([4]; S9 Mix (+), 15.5 μg/ml): 1.04 ± 0.06 μm | Tail moment ([4]; S9 Mix (+), 15.5 μg/ml): 0.13 ± 0.02 μm | % DNA in tail ([4]; S9 Mix (+), 31 μg/ml): 1.58 ± 0.11% | Olive moment ([4]; S9 Mix (+), 31 μg/ml): 0.80 ± 0.17 μm | Tail length ([4]; S9 Mix (+), 31 μg/ml): 1.17 ± 0.07 μm | Tail moment ([4]; S9 Mix (+), 31 μg/ml): 0.09 ± 0.02 μm | % DNA in tail ([4]; S9 Mix (+), 62 μg/ml): 1.65 ± 0.09% | Olive moment ([4]; S9 Mix (+), 62 μg/ml): 0.85 ± 0.15 μm | Tail length ([4]; S9 Mix (+), 62 μg/ml): 1.20 ± 0.03 μm | Tail moment ([4]; S9 Mix (+), 62 μg/ml): 0.15 ± 0.01 μm | % DNA in tail ([4]; S9 Mix (−), 3.9 μg/ml): 0.93 ± 0.21% | Olive moment ([4]; S9 Mix (−), 3.9 μg/ml): 0.42 ± 0.03 μm | Tail length ([4]; S9 Mix (−), 3.9 μg/ml): 1.49 ± 0.36 μm | Tail moment ([4]; S9 Mix (−), 3.9 μg/ml): 0.03 ± 0.01 μm | % DNA in tail ([4]; S9 Mix (−), 7.8 μg/ml): 1.09 ± 0.37% | Olive moment ([4]; S9 Mix (−), 7.8 μg/ml): 0.62 ± 0.05 μm | Tail length ([4]; S9 Mix (−), 7.8 μg/ml): 1.98 ± 0.27 μm | Tail moment ([4]; S9 Mix (−), 7.8 μg/ml): 0.07 ± 0.02 μm | % DNA in tail ([4]; S9 Mix (−), 15.5 μg/ml): 1.61 ± 0.49% | Olive moment ([4]; S9 Mix (−), 15.5 μg/ml): 0.75 ± 0.07 μm | Tail length ([4]; S9 Mix (−), 15.5 μg/ml): 2.11 ± 0.41 μm | Tail moment ([4]; S9 Mix (−), 15.5 μg/ml): 0.13 ± 0.03 μm | % DNA in tail ([4]; S9 Mix (−), 31 μg/ml): 2.13 ± 0.36% | Olive moment ([4]; S9 Mix (−), 31 μg/ml): 0.98 ± 0.09 μm | Tail length ([4]; S9 Mix (−), 31 μg/ml): 2.75 ± 0.37 μm | Tail moment ([4]; S9 Mix (−), 31 μg/ml): 0.16 ± 0.03 μm | % DNA in tail ([4]; S9 Mix (−), 62 μg/ml): 2.52 ± 0.34% | Olive moment ([4]; S9 Mix (−), 62 μg/ml): 1.01 ± 0.07 μm | Tail length ([4]; S9 Mix (−), 62 μg/ml): 2.82 ± 0.46 μm | Tail moment ([4]; S9 Mix (−), 62 μg/ml): 0.21 ± 0.05 μm | % DNA in the tail, tail length, TM, or OM versus vehicle ([4]; presence or absence of metabolic activation): No significant differences | Cell viability (MTT) (CHL cells): decreased in dose dependent manner
